# In ChEMBL document CHEMBL1811860, “Synthesis and inhibitory activity of sialic acid derivatives targeted at viral sialate-O-acetylesterases” (Eur J Med Chem, 2011):
# Legend:
# [1] = Inhibition of influenza C virus 9-SOAE assessed as inhibition of hydrolysis of pNPA
# How it was run: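 Esterase came from whole virions purified by ultracentrifugation through a 20% sucrose cushion (1.5 h, 4 °C) and resuspended in PBS pH 7.4. Enzyme was preincubated with sialoside for 30 min at room temperature. pNPA (10 µl of 100 mM acetonitrile stock) was then added in PBS pH 7.4 to 1 ml, and A400 was monitored. Read-out was % inhibition of pNPA hydrolysis.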
# [2] = Inhibition of recombinant influenza C virus C/Cal/78 GFP-tagged 9-SOAE expressed in Sf9 cells assessed as inhibition of hydrolysis of pNPA at 2 mM
# How it was run: (§1)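 EGFP-fused haemagglutinin-esterase was made in serum-free Sf9 cultures via recombinant baculovirus and recovered from supernatant by ultracentrifugation (1.5 h, 4 °C). It was preincubated with sialoside for 30 min at room temperature. pNPA (10 µl of 100 mM acetonitrile stock) was added in PBS pH 7.4 to 1 ml, and A400 was followed. Read-out was % inhibition of pNPA hydrolysis.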
# [3] = Inhibition of Bovine coronavirus 9-SOAE expressed in Sf9 cells assessed as inhibition of hydrolysis of pNPA at 2 mM
# [4] = Inhibition of Bovine coronavirus […] assessed as inhibition of hydrolysis of pNPA at 1 mM; settings: Sf9
# [5] = Inhibition of Bovine coronavirus 9-SOAE expressed in Sf9 cells assessed as inhibition of hydrolysis of pNPA at 0.5 mM
# [6] = Inhibition of recombinant influenza C virus C/Cal/78 GFP-tagged 9-SOAE expressed in Sf9 cells assessed as inhibition of hydrolysis of pNPA at 1 mM; how it was run: as §1
# [7] = Inhibition of recombinant influenza C virus C/Cal/78 GFP-tagged 9-SOAE expressed in Sf9 cells assessed as inhibition of Neu5,9Ac2 hydrolysis at 1 mM by fluorimetric HPLC analysis
# How it was run: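 Baculovirus/Sf9-expressed EGFP fusion (10 mU) was preincubated with 1 mM sialoside in PBS pH 7.4 for 30 min at room temperature. Free O-acetylated sialic acid or bovine submandibular mucin (10 µg) was then added and incubated at 37 °C for 20–240 min. Mucin samples were hydrolysed in 2 M propionic acid (80 °C, 2 h). Sialic acids were analysed by reverse-phase HPLC with fluorimetric detection.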
# [8] = Inhibition of recombinant influenza C virus C/Cal/78 GFP-tagged 9-SOAE expressed in Sf9 cells assessed as inhibition of hydrolysis of pNPA at 0.5 mM; how it was run: as §1
# [9] = Inhibition of recombinant influenza C virus C/Cal/78 GFP-tagged 9-SOAE expressed in Sf9 cells assessed as inhibition of hydrolysis of pNPA at 5 mM; how it was run: as §1
# [10] = Inhibition of Influenza C virus C/JJ/50 9-SOAE expressed in Sf9 cells assessed as inhibition of hydrolysis of pNPA at 1 mM
# [11] = Inhibition of MHV S 4-SOAE expressed in Sf9 cells assessed as inhibition of hydrolysis of pNPA at 0.1 mM; settings: Murine coronavirus
# [12] = Inhibition of MHV S 4-SOAE expressed in Sf9 cells assessed as inhibition of hydrolysis of pNPA at 0.5 mM; settings: Murine coronavirus
# [13] = Inhibition of MHV S 4-SOAE expressed in Sf9 cells assessed as inhibition of hydrolysis of pNPA at 1 mM; settings: Murine coronavirus
# [14] = Inhibition of SDAV GFP-tagged 9-SOAE expressed in Sf9 cells assessed as inhibition of hydrolysis of pNPA at 5 mM; settings: Rat sialodacryoadenitis coronavirus; how it was run: as §1
# [15] = Inhibition of SDAV GFP-tagged 9-SOAE expressed in Sf9 cells assessed as inhibition of hydrolysis of pNPA at 0.5 mM; settings: Rat sialodacryoadenitis coronavirus; how it was run: as §1
# [16] = Inhibition of SDAV GFP-tagged 9-SOAE expressed in Sf9 cells assessed as inhibition of hydrolysis of pNPA at 1 mM; settings: Rat sialodacryoadenitis coronavirus; how it was run: as §1
# [17] = Inhibition of MHV S 4-SOAE expressed in Sf9 cells assessed as inhibition of hydrolysis of pNPA at 5 mM; settings: Murine coronavirus
# [18] = Inhibition of SDAV GFP-tagged 9-SOAE expressed in Sf9 cells assessed as inhibition of hydrolysis of pNPA at 0.1 mM; settings: Rat sialodacryoadenitis coronavirus; how it was run: as §1
molecule,measurement,setting,value
"((2S,4S,5R,6R)-5-acetamido-6-((1R,2R)-3-acetamido-1,2-dihydroxypropyl)-2-carboxy-4-hydroxytetrahydro-2H-pyran-2-ylthio)(methyl)mercury",Ki,[1],4.2 mM
C=CCO[C@]1(C(=O)O)C[C@H](O)[C@@H](NC(C)=O)[C@H]([C@H](O)[C@H](O)COC)O1,inhibition,[2],33%
same,inhibition,[3],< 0%
same,inhibition,[4],9%
same,inhibition,[5],2.86%
same,inhibition,[6],22.4%
same,inhibition,[7],10%
same,inhibition,[8],22.9%
same,inhibition,[9],85.8%
same,inhibition,[10],8.63%
C=CCO[C@]1(C(=O)O)C[C@H](OC)[C@@H](NC(C)=O)[C@H]([C@H](O)[C@H](O)CO)O1,inhibition,[11],4%
same,inhibition,[12],0%
same,inhibition,[13],8.31%
same,inhibition,[14],8.73%
same,inhibition,[15],2.56%
same,inhibition,[16],0.51%
same,inhibition,[17],7.73%
same,inhibition,[18],2.13%
